Measured values from different studies.
Compare with care: the assays were run in different laboratories.
Target: Mitogen-activated protein kinase kinase kinase 11 (MAP3K11, Homo sapiens, UniProt Q16584)

COc1ccc(COc2ccc(Cc3cnc(N)nc3N)cc2OC)cc1
remaining signal (cell-free assay; 0.5 µM): 101%

O=C(NCc1ncc(C(F)(F)F)cc1Cl)c1ccc2c(c1)C1(CCS(=O)(=O)CC1)[C@@H](C1CC1)N2S(=O)(=O)c1ccc(F)cc1
remaining binding (cell-free assay; competition with immobilised ligand; 1 µM): 100%

Nc1ncnc2occ(-c3ccc(NC(=O)Nc4cc(C(F)(F)F)ccc4F)cc3)c12
remaining signal (cell-free assay; inhibitor; 20 µM): 2.9%

Cc1c(C(=O)O)cc(-c2ccc(C3CCNCC3)cc2)c2ccc(-c3ccc(C(F)(F)F)cc3)cc12
remaining binding (binding; competition with immobilised ligand; 1 µM): 100%

C[C@H]1CCN(c2nccc(-c3cnn4ncccc34)n2)C1
remaining binding (binding; 1 µM): 93%

Cc1ccc(NC(=O)c2ccc(CN3CCN(C)CC3)cc2)cc1Nc1nc(-c2cccnc2)cs1
remaining signal (cell-free assay; 0.5 µM): 101%

c1cc(CN2CCOCC2)cc(Nc2nccc(NCCc3cnc[nH]3)n2)c1
remaining activity (enzyme activity; inhibitor; radiometric; 1 µM): 82%

COc1cc(/C=C/C(=O)CC(=O)/C=C/c2ccc(O)c(OC)c2)ccc1O
activity vs control (enzyme activity; inhibitor; 1 µM): 14%

CCC(=O)N[C@@H]1CC[C@H](C(=O)N(C)c2ccc(-c3nc4ccccc4o3)cc2)C1
remaining binding (cell-free assay; competition with immobilised ligand; 1 µM): 100%

Cc1nn(CC(F)(F)F)cc1Nc1nccc(NCCc2cnc[nH]2)n1
remaining activity (enzyme activity; inhibitor; radiometric; 1 µM): 94%

CCc1ccccc1C(=O)Nc1n[nH]c2c(C)c(F)c(C3C(C#N)=C(C)N(C)C(C)=C3C#N)cc12
remaining binding (cell-free assay; competition with immobilised ligand; 1 µM): 88%

CC/C(=N\NC(=O)NCc1cccc(O)c1)c1ccc(O)c(C)c1O
inhibition (enzyme activity; inhibitor; 0.1 µM): 9.4%

Cc1nn(CC(F)(F)F)cc1Nc1ncc(Br)c(NCCc2cnc[nH]2)n1
remaining activity (enzyme activity; inhibitor; radiometric; 1 µM): 60%

O=C1NC(=O)c2cc(Nc3ccc(F)cc3)c(Nc3ccc(F)cc3)cc21
remaining signal (cell-free assay; 0.5 µM): 98.4%

O=C(NCCCNc1nc(Nc2cccc(NC(=O)N3CCCC3)c2)ncc1I)c1cccs1
remaining activity (enzyme activity; inhibitor; radiometric; 1 µM): 1%

O=C1Nc2ccc(Cl)cc2C1=Cc1cc(Cl)c(O)c(Cl)c1
remaining signal (cell-free assay; 0.5 µM): 60.4%

Cc1nn(CC(F)(F)F)cc1Nc1ncc(C2CC2)c(NCCCNC(=O)C2CCC2)n1
remaining activity (enzyme activity; inhibitor; radiometric; 1 µM): 94%

COCCOc1nc(-c2ccc(Cl)nc2)nc2c1CN(C(=O)c1ncn3ccccc13)CC2
remaining binding (cell-free assay; competition with immobilised ligand; 0.1 µM): 100%

O=C(Nc1cnn(-c2csc(C(=O)NC3COC3)c2)c1)Nc1c(F)cccc1Cl
remaining activity (enzyme activity; inhibitor; 5 µM): 84.7%
